In ChEMBL document CHEMBL1128173, “Synthesis and structure-activity relationships of substituted 1,4-dihydroquinoxaline-2,3-diones: antagonists of N-methyl-D-aspartate (NMDA) receptor glycine sites and non-NMDA glutamate receptors” (J Med Chem, 1995):

Tests used:
[1] = molecular target: Glutamate receptor ionotropic, AMPA (Rattus norvegicus) (UniProt P19491+P19492+P19493+P19490); test: Binding affinity against rat brain Non N-methyl-D-aspartate glutamate receptor glutamate site expressed in Xenopus oocyte
Outline: (§1)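 Oocytes expressing whole rat brain poly(A)+ RNA (~50 ng injected), voltage-clamped with two electrodes 3–10 days after injection and perfused with Ringer pH 7.4. Antagonist perfused ~30 s before agonist, with washout over 1–5 min. Non-NMDA IC50 estimated from partial (three- or four-point) concentration-inhibition curves fit to a logistic equation with a slope factor. Final DMSO 0.03–0.3%.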

[2] = Selectivity for glycine site
[3] = molecular target: Glutamate receptor ionotropic, NMDA 1 (Rattus norvegicus) (UniProt P35439); test: The compound was tested for binding affinity against NMDA receptor glycine site in Xenopus oocyte
Outline: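 Xenopus stage V–VI oocytes injected with ~50 ng rat whole-brain poly(A)+ RNA; two-electrode voltage clamp at −70 mV, 3–10 days post-injection, frog Ringer pH 7.4. NMDA fixed at 100 µM, glycine 1 µM; antagonist pre-applied ~30 s with glycine. Amplitude read at the slow second-phase peak; IC50 from 3–4-point inhibition curves fit with slope factor.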

Rattus norvegicus = species on record: Rattus norvegicus; test: The compound was tested for binding affinity against Non N-methyl-D-aspartate glutamate receptor glutamate site expressed in Xenopus oocyte; outline: as §1

Work on `Oc1nc2ccc(Br)cc2nc1O` yielded a Kb [1] of 11.2 µM and a Selectivity [2] of 4.7.
`Oc1nc2c(F)c(F)c(F)c(F)c2nc1O` gave a Kb [1] of 26.6 µM and a Selectivity [2] of 8.
`Oc1nc2cc(F)cc(C(F)(F)F)c2nc1O` showed a Kb [1] of 16.3 µM and a Selectivity [2] of 4.8.
In the case of `Nc1c(Cl)c(Cl)cc2nc(O)c(O)nc12`, the Kb [1] is reported as 5.19 µM and the Selectivity [2] is reported as 88.
In the case of `O=[N+]([O-])c1c(Br)c(Cl)cc2nc(O)c(O)nc12`, the Kb [1] is reported as 0.95 µM and the Selectivity [2] is reported as 120.
For `Oc1nc2cc(F)c(F)c(F)c2nc1O`, the Kb [1] was 30.4 µM and the Selectivity [2] was 5.4.
With `Oc1nc2cc(F)c(F)cc2nc1O` the Kb [1] was 21.5 µM and the Selectivity [2] was 4.5.
`O=[N+]([O-])c1c(Cl)cc2nc(O)c(O)nc2c1[N+](=O)[O-]` showed a Kb [3] of 0.042 µM, a Kb (Rattus norvegicus) of 0.99 µM and a Selectivity [2] of 24.
For `O=[N+]([O-])c1c(F)c(Cl)cc2nc(O)c(O)nc12`, the Kb [1] was 1.61 µM and the Selectivity [2] was 81.
For `Nc1c(Br)c(Br)cc2nc(O)c(O)nc12`, the Kb [1] was 3.32 µM and the Selectivity [2] was 66.
In the case of `O=[N+]([O-])c1c(Cl)c(C(F)(F)F)cc2nc(O)c(O)nc12`, the Kb [1] is reported as 0.55 µM and the Selectivity [2] is reported as 15.
For `Oc1nc2cc(C(F)(F)F)c(Cl)c(Cl)c2nc1O`, the Kb [1] was 1.23 µM and the Selectivity [2] was 6.5.
Work on `O=[N+]([O-])c1cc2nc(O)c(O)nc2cc1Cl` yielded a Kb [1] of 0.64 µM and a Selectivity [2] of 2.3.
With `Oc1nc2cc(Br)cc(Br)c2nc1O` the Kb [1] was 6.01 µM and the Selectivity [2] was 6.8.
Work on `CC(=O)Nc1c(Cl)c(Cl)cc2nc(O)c(O)nc12` yielded a Kb [1] of 5.57 µM and a Selectivity [2] of 23.
For `Oc1nc2cc(F)c(F)c(Cl)c2nc1O`, the Kb [1] was 17.9 µM and the Selectivity [2] was 10.
With `Nc1c(C(F)(F)F)cc(Cl)c2nc(O)c(O)nc12` the Kb [1] was 63.4 µM.
With `O=[N+]([O-])c1c(C(F)(F)F)cc(Cl)c2nc(O)c(O)nc12` the Kb [1] was > 30 µM.
`Oc1nc2cc(Br)c(C(F)(F)F)cc2nc1O` gave a Kb [1] of 1.49 µM and a Selectivity [2] of 5.7.
For `O=[N+]([O-])c1cc(Cl)cc2nc(O)c(O)nc12`, the Kb [1] was 8.02 µM and the Selectivity [2] was 16.
In the case of `Oc1nc2cc(Cl)c(C(F)(F)F)cc2nc1O`, the Kb [1] is reported as 2.55 µM and the Selectivity [2] is reported as 9.8.
`O=[N+]([O-])c1c(Br)c(C(F)(F)F)cc2nc(O)c(O)nc12` gave a Kb [1] of 0.47 µM and a Selectivity [2] of 17.
Compound `O=[N+]([O-])c1c(Br)c(F)cc2nc(O)c(O)nc12` has a Kb [1] of 3.45 µM and a Selectivity [2] of 35.
Compound `O=c1[nH]c2cc(Cl)c(Cl)c([N+](=O)[O-])c2[nH]c1=O` has a Kb [1] of 1.5 µM and a Selectivity [2] of 254.
With `O=[N+]([O-])c1cccc2nc(O)c(O)nc12` the Kb [1] was > 100 µM and the Selectivity [2] was > 5.8.
In the case of `Oc1nc2ccccc2nc1O`, the Kb [1] is reported as 98.2 µM and the Selectivity [2] is reported as 5.9.
`O=[N+]([O-])c1cc(C(F)(F)F)cc2nc(O)c(O)nc12` gave a Kb [1] of 4.13 µM and a Selectivity [2] of 13.
With `O=[N+]([O-])c1c(Br)ccc2nc(O)c(O)nc12` the Kb [1] was 36.3 µM and the Selectivity [2] was 28.
Compound `Oc1nc2cc(Cl)c(Br)cc2nc1O` has a Kb [1] of 5.7 µM and a Selectivity [2] of 16.
In the case of `Oc1nc2cc(Br)cc(C(F)(F)F)c2nc1O`, the Kb [1] is reported as 3.4 µM and the Selectivity [2] is reported as 14.
Compound `O=[N+]([O-])c1c(F)c(F)cc2nc(O)c(O)nc12` has a Kb [1] of 6.01 µM and a Selectivity [2] of 19.
`Oc1nc2cc(C(F)(F)F)cc(Br)c2nc1O` showed a Kb [1] of 4.29 µM and a Selectivity [2] of 4.2.
Compound `Oc1nc2cc(Cl)cc(C(F)(F)F)c2nc1O` has a Kb [1] of 4.67 µM and a Selectivity [2] of 7.6.
Compound `Oc1nc2cc(Cl)cc(Cl)c2nc1O` has a Kb [1] of 9.27 µM and a Selectivity [2] of 13.
With `O=[N+]([O-])c1ccc2nc(O)c(O)nc2c1` the Kb [1] was 1.67 µM and the Selectivity [2] was 0.7.
With `Oc1nc2ccc(Cl)cc2nc1O` the Kb [1] was 16.4 µM and the Selectivity [2] was 6.3.
With `Oc1nc2cc(Cl)c(Cl)c(C(F)(F)F)c2nc1O` the Kb [1] was 2.66 µM and the Selectivity [2] was 14.
Work on `Oc1nc2cc(F)c(C(F)(F)F)cc2nc1O` yielded a Kb [1] of 3.78 µM and a Selectivity [2] of 1.5.
`O=[N+]([O-])c1c(Cl)c(Cl)c(Cl)c2nc(O)c(O)nc12` gave a Kb [1] of 14.1 µM and a Selectivity [2] of 11.
Compound `O=[N+]([O-])c1c(F)c(Br)cc2nc(O)c(O)nc12` has a Kb [1] of 1.4 µM and a Selectivity [2] of 35.
`Oc1nc2cc(F)c(Cl)c(F)c2nc1O` showed a Kb [1] of 13.2 µM and a Selectivity [2] of 7.3.
With `Oc1nc2cc(C(F)(F)F)cc(Cl)c2nc1O` the Kb [1] was 3.7 µM and the Selectivity [2] was 7.1.
With `O=[N+]([O-])c1c(Cl)ccc2nc(O)c(O)nc12` the Kb [1] was 36.4 µM and the Selectivity [2] was 74.
In the case of `Oc1nc2cc(Br)c(Br)cc2nc1O`, the Kb [1] is reported as 4.05 µM and the Selectivity [2] is reported as 19.
With `O=[N+]([O-])c1c(F)c(Cl)c(F)c2nc(O)c(O)nc12` the Kb [1] was 6.56 µM and the Selectivity [2] was 23.
Work on `O=[N+]([O-])c1c(Br)c(Br)cc2nc(O)c(O)nc12` yielded a Kb (Rattus norvegicus) of 0.89 µM and a Selectivity [2] of 140.
Compound `Oc1nc2cc(Cl)c(Cl)cc2nc1O` has a Kb [1] of 4.81 µM and a Selectivity [2] of 13.
For `Oc1nc2cc(F)c(Cl)cc2nc1O`, the Kb [1] was 10.8 µM and the Selectivity [2] was 4.5.
Compound `Oc1nc2cc(C(F)(F)F)cc(C(F)(F)F)c2nc1O` has a Kb [1] of 2.21 µM and a Selectivity [2] of 4.9.
Compound `Oc1nc2cc(Cl)c(Cl)c(Cl)c2nc1O` has a Kb [1] of 4.19 µM and a Selectivity [2] of 51.
For `O=[N+]([O-])c1c(Cl)c(Br)cc2nc(O)c(O)nc12`, the Kb [1] was 1.24 µM and the Selectivity [2] was 170.
In the case of `Oc1nc2cc(Cl)c(Cl)c(Br)c2nc1O`, the Kb [1] is reported as 4.11 µM and the Selectivity [2] is reported as 43.
